Common to all, as to format: cell-based
The target of one experiment is Maxi-K (Slo1 α1/β3) (Homo sapiens, UniProt Q12791). In words: Tl+ flux assay in HEK-293 cells expressing Maxi-K. Conditions: CRC.
Experiment [1] has as its target T1, WT human SLACK (Homo sapiens, UniProt Q5JUK3).
T1 sequence (Q5JUK3 1-1235 isoform Q5JUK3-3): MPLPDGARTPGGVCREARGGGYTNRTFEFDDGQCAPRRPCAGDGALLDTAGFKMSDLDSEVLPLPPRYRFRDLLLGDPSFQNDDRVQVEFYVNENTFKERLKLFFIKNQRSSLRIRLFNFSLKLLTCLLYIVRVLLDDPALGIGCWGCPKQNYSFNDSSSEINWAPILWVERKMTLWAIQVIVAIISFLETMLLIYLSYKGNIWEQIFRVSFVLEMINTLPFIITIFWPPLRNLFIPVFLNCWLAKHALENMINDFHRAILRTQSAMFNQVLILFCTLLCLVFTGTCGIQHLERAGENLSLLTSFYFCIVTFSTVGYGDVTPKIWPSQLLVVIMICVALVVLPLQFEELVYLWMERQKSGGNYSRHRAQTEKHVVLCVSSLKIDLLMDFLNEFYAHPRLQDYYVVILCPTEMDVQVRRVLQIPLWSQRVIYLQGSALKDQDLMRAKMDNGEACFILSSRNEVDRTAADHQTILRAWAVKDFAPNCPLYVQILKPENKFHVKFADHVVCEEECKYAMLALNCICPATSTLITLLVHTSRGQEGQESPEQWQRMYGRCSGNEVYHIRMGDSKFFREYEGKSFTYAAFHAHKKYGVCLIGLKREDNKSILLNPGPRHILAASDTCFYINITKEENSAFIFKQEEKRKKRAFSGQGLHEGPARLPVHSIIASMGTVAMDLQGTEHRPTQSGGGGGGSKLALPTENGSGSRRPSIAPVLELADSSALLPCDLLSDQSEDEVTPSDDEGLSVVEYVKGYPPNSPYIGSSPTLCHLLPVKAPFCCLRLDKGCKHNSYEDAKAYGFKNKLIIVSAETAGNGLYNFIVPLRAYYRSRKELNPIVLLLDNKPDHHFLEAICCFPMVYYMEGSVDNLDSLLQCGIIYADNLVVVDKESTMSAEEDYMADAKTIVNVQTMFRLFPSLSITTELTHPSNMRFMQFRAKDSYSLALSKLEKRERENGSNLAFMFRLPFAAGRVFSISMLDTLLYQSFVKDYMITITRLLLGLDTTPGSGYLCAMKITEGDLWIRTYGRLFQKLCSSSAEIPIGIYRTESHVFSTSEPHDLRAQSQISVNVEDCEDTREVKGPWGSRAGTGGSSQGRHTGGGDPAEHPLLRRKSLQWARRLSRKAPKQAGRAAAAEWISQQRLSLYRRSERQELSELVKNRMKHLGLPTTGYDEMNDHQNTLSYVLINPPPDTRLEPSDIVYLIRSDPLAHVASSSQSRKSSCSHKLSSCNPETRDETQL
In words: Whole-cell voltage-clamp electrophysiology, automated patch clamp. Conditions: CRC, CHO cells expressing WT SLACK. In a few lines:
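CHO cells stably expressing wild-type human SLACK. Currents recorded in whole-cell voltage-clamp mode on an automated patch clamp platform. IC50 derived from concentration-response data for a selected subset of analogs.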

In experiment [2] the target is T1, WT human SLACK. Description: Tl+ flux assay in HEK-293 cells stably expressing WT human SLACK. Conditions: for IC50 / EC50: CRC; for Mode: Tl+ flux, HEK-293 cells expressing WT SLACK. In a few lines:
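Stably transfected HEK-293 cells expressing wild-type human SLACK; thallium flux read-out. IC50 or EC50 taken from concentration-response curves, and each compound classed as inhibitor, activator or not active. Efficacy is the response amplitude at 30 μM test compound, as a percentage of the maximum response to a reference SLACK inhibitor (for inhibitors) or loxapine (for activators).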

Setting [3] is: IC50 for compounds of mode Inh (also cells printed Inactive).

Chain of Maxi-K (Slo1 α1/β3) (Q12791 whole entry, species assumed): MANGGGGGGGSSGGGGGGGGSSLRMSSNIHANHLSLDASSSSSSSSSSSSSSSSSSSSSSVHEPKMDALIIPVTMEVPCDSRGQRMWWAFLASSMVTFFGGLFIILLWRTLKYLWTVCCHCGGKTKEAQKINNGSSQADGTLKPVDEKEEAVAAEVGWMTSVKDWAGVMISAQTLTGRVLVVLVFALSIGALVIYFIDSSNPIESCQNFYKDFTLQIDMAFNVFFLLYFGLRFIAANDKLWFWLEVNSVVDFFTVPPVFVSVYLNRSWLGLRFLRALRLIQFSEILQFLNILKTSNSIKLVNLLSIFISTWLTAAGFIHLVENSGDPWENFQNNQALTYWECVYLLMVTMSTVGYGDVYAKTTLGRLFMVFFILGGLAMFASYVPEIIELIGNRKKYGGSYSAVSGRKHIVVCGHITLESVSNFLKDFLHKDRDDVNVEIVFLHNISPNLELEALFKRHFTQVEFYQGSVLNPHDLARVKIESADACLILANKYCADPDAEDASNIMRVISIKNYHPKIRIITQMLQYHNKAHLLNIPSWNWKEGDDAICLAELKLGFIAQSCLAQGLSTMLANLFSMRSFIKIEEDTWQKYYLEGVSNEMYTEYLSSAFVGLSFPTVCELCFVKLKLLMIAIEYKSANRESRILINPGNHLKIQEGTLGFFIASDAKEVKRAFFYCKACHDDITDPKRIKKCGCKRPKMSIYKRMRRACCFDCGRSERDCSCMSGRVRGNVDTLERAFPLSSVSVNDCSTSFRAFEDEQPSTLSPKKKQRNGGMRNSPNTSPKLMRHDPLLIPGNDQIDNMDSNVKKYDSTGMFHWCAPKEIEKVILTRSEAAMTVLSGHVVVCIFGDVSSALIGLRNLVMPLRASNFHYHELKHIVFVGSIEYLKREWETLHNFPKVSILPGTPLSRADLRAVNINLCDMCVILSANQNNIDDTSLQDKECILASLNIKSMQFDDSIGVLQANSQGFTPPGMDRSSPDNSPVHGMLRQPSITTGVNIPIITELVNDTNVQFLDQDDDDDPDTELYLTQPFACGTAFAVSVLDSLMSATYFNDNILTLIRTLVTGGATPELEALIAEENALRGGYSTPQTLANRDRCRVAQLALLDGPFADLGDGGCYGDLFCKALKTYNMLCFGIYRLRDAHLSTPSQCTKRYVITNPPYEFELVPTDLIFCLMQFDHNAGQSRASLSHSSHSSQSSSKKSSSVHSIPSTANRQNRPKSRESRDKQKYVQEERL
Chain of Maxi-K (Slo1 α1/β3) (Q9NPA1 whole entry partner, species assumed): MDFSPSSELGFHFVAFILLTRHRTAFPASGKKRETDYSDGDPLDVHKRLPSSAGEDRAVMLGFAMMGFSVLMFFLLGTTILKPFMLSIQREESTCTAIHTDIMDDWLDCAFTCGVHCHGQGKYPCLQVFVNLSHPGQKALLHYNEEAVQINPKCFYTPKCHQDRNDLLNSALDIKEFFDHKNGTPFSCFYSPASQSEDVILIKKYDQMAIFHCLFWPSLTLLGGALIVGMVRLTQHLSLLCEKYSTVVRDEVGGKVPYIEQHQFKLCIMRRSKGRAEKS

Regarding `CCOc1ccccc1S(=O)(=O)N1CC(c2nc(-c3ccsc3)no2)C1` [Compound 5, 5-(1-((2-Ethoxyphenyl)sulfonyl)azetidin-3-yl)-3-(thiophen-3-yl)-1,2,4-oxadiazole], the “Maxi-K (Slo1 α1/β3) IC50” value on Maxi-K (Slo1 α1/β3) was “inactive”. For the same compound, on WT human SLACK [1], the “IC50 (whole-cell EP)” value is reported as “submicromolar potency”. In addition, the “IC50 / EC50” value against WT human SLACK [2] (setting [3]) is 2.1 µM.

For the compound `CC(C)Oc1ccccc1S(=O)(=O)N1CC(c2nc(-c3ccsc3)no2)C1` [Compound 27, 5-(1-((2-Isopropoxyphenyl)sulfonyl)azetidin-3-yl)-3-(thiophen-3-yl)-1,2,4-oxadiazole], the “Maxi-K (Slo1 α1/β3) IC50” value on Maxi-K (Slo1 α1/β3) was “inactive”. At WT human SLACK [2] (setting [3]), the “IC50 / EC50” value was determined as 3.7 µM.

With `CCOc1ccccc1S(=O)(=O)N1CC(c2nc(-c3ccc(F)cc3)no2)C1` [Compound 43, 5-(1-((2-Ethoxyphenyl)sulfonyl)azetidin-3-yl)-3-(4-fluorophenyl)-1,2,4-oxadiazole], the “Maxi-K (Slo1 α1/β3) IC50” value at Maxi-K (Slo1 α1/β3) is “inactive”. Also, on WT human SLACK [2] (setting [3]), the “IC50 / EC50” value came to 3.2 µM. Take `CCOc1ccccc1S(=O)(=O)N1CC(c2nc(-c3ccc(F)cc3Cl)no2)C1` [Compound 58, 3-(2-Chloro-4-fluorophenyl)-5-(1-((2-ethoxyphenyl)sulfonyl)azetidin-3-yl)-1,2,4-oxadiazole]: at Maxi-K (Slo1 α1/β3), the “Maxi-K (Slo1 α1/β3) IC50” value is “inactive”. Further, the “IC50 (whole-cell EP)” value against WT human SLACK [1] is listed as “submicromolar potency”. Besides, the “IC50 / EC50” value on WT human SLACK [2] (setting [3]) came to 2.1 µM.

In the case of `CCOc1ccccc1S(=O)(=O)N1CCC(c2nc(-c3ccc(F)cc3)no2)CC1` [Compound 76], at Maxi-K (Slo1 α1/β3), the “Maxi-K (Slo1 α1/β3) IC50” value was “inactive”. Further, the “IC50 / EC50” value on WT human SLACK [2] (setting [3]) stood at 4.9 µM. Regarding `CCOc1ccccc1S(=O)(=O)N1CC(c2nnc(-c3ccc(F)cc3)[nH]2)C1` [Compound 86], on WT human SLACK [2] (EC50 for compounds of mode Act), the “IC50 / EC50” value is >10 µM. For the compound `CCOc1ccccc1S(=O)(=O)N1CC(c2cc(-c3ccc(F)cc3)no2)C1` [Compound 92], the “IC50 / EC50” value against WT human SLACK [2] (setting [3]) is “Inactive”. For the same compound, on WT human SLACK [2], the Mode entry is on record as “Inactive”. Take `CCOc1ccccc1S(=O)(=O)N1CC(c2cn(-c3ccc(F)cc3)nn2)C1` [Compound 95]: at WT human SLACK [2] (EC50 for compounds of mode Act), the “IC50 / EC50” value is >10 µM. For `CCOc1ccccc1S(=O)(=O)N1CC(c2ncc(-c3ccc(F)cc3)o2)C1` [Compound 97], on WT human SLACK [2] (EC50 for compounds of mode Act), the “IC50 / EC50” value amounted to 10 µM.

As for `CCOc1ccccc1S(=O)(=O)N1CC(c2nc(-c3ccc(F)cc3)c[nH]2)C1` [Compound 99], at WT human SLACK [2] (EC50 for compounds of mode Act), the “IC50 / EC50” value came to 4.1 µM. Consider `CCOc1ccccc1S(=O)(=O)N1CC(c2nc(-c3ccc(F)cc3)cn2C)C1` [Compound 100], for which the “IC50 / EC50” value at WT human SLACK [2] (setting [3]) is >10 µM.

Consider `CCOc1ccccc1S(=O)(=O)N1CC(c2noc(-c3ccc(F)cc3)n2)C1` [Compound 101], for which the “IC50 / EC50” value on WT human SLACK [2] (setting [3]) is >10 µM. On to `CCOc1ccccc1S(=O)(=O)N1CC(c2cc(-c3ccc(F)cc3)on2)C1` [Compound 102], for which, at WT human SLACK [2] (setting [3]), the “IC50 / EC50” value is listed as “Inactive”. Further, the Mode entry on WT human SLACK [2] is “Inactive”. Consider `CCOc1ccccc1S(=O)(=O)N1CC(c2cc(-c3ccc(F)cc3)n[nH]2)C1` [Compound 103], for which the “IC50 / EC50” value at WT human SLACK [2] (EC50 for compounds of mode Act) is >10 µM. Take `[2H]C([2H])([2H])C([2H])([2H])Oc1ccccc1S(=O)(=O)N1CC(c2nc(-c3ccc(F)cc3)no2)C1` [Compound 109, 5-(1-((2-(Ethoxy-d5)phenyl)sulfonyl)azetidin-3-yl)-3-(4-fluorophenyl)-1,2,4-oxadiazole]: at Maxi-K (Slo1 α1/β3), the “Maxi-K (Slo1 α1/β3) IC50” value was “inactive”. The “IC50 / EC50” value against WT human SLACK [2] (setting [3]) amounted to 5.4 µM.

Turning to `O=S(=O)(c1ccccc1OCC1CCC1)N1CC(c2nc(-c3ccc(F)cc3)no2)C1` [Compound 110, 5-(1-((2-(Cyclobutylmethoxy)phenyl)sulfonyl)azetidin-3-yl)-3-(4-fluorophenyl)-1,2,4-oxadiazole], the “IC50 / EC50” value against WT human SLACK [2] (setting [3]) came to 9.3 µM. Still for that read-out and setting: the value for `CCOc1ncccc1S(=O)(=O)N1CC(c2nc(-c3ccc(F)cc3)no2)C1` [Compound 111] was >10 µM.

Take `O=S(=O)(c1ccccc1OCC(F)(F)F)N1CC(c2nc(-c3ccc(F)cc3)no2)C1` [Compound 113, 3-(4-Fluorophenyl)-5-(1-((2-(2,2,2-trifluoroethoxy)phenyl)sulfonyl)azetidin-3-yl)-1,2,4-oxadiazole]: at Maxi-K (Slo1 α1/β3), the “Maxi-K (Slo1 α1/β3) IC50” value is “inactive”. The “IC50 / EC50” value at WT human SLACK [2] (setting [3]) stood at 8.8 µM. With `O=S(=O)(c1ccccc1OCC1CC1)N1CC(c2nc(-c3ccc(F)cc3)no2)C1` [Compound 114, 5-(1-((2-(Cyclopropylmethoxy)phenyl)sulfonyl)azetidin-3-yl)-3-(4-fluorophenyl)-1,2,4-oxadiazole], at WT human SLACK [2] (setting [3]), the “IC50 / EC50” value turned out to be 6.0 µM. For `O=S(=O)(c1ccccc1OC1COC1)N1CC(c2nc(-c3ccc(F)cc3)no2)C1` [Compound 115, 3-(4-Fluorophenyl)-5-(1-((2-(oxetan-3-yloxy)phenyl)sulfonyl)azetidin-3-yl)-1,2,4-oxadiazole], the “IC50 / EC50” value at WT human SLACK [2] (EC50 for compounds of mode Act) was 2.5 µM. Consider `O=S(=O)(c1ccccc1OC1CCCC1)N1CC(c2nc(-c3ccc(F)cc3)no2)C1` [Compound 116, 5-(1-((2-(cyclopentyloxy)phenyl)sulfonyl)azetidin-3-yl)-3-(4-fluorophenyl)-1,2,4-oxadiazole], for which the “IC50 / EC50” value at WT human SLACK [2] (setting [3]) was 5.8 µM. `O=S(=O)(c1ccccc1N1CCCC1)N1CC(c2nc(-c3ccc(F)cc3)no2)C1` [Compound 117, 3-(4-Fluorophenyl)-5-(1-((2-(pyrrolidin-1-yl)phenyl)sulfonyl)azetidin-3-yl)-1,2,4-oxadiazole]: the “IC50 / EC50” value at WT human SLACK [2] (setting [3]) turned out to be 8.9 µM. In the case of `O=S(=O)(c1ccccc1N1CCCCC1)N1CC(c2nc(-c3ccc(F)cc3)no2)C1` [Compound 118, 3-(4-Fluorophenyl)-5-(1-((2-(piperidin-1-yl)phenyl)sulfonyl)azetidin-3-yl)-1,2,4-oxadiazole], on WT human SLACK [2] (setting [3]), the “IC50 / EC50” value is >10 µM. Take `O=S(=O)(c1cccc2c1OCCC2)N1CC(c2nc(-c3ccc(F)cc3)no2)C1` [Compound 119, 5-(1-(chroman-8-ylsulfonyl)azetidin-3-yl)-3-(4-fluorophenyl)-1,2,4-oxadiazole]: on Maxi-K (Slo1 α1/β3), the “Maxi-K (Slo1 α1/β3) IC50” value is “inactive”. For the same compound, the “IC50 / EC50” value on WT human SLACK [2] (setting [3]) amounted to 8.7 µM. On to `O=S(=O)(c1cccc2ccoc12)N1CC(c2nc(-c3ccc(F)cc3)no2)C1` [Compound 120, 5-(1-(Benzofuran-7-ylsulfonyl)azetidin-3-yl)-3-(4-fluorophenyl)-1,2,4-oxadiazole], for which the “IC50 / EC50” value on WT human SLACK [2] (EC50 for compounds of mode Act) was 2.3 µM.

As to `O=S(=O)(c1cccn2ccnc12)N1CC(c2nc(-c3ccc(F)cc3)no2)C1` [Compound 125], at WT human SLACK [2] (EC50 for compounds of mode Act), the “IC50 / EC50” value was >10 µM.

Turning to `Cc1cn2cccc(S(=O)(=O)N3CC(c4nc(-c5ccc(F)cc5)no4)C3)c2n1` [Compound 126], the “IC50 / EC50” value against WT human SLACK [2] (EC50 for compounds of mode Act) is >10 µM.

For the compound `O=S(=O)(c1cccn2ncnc12)N1CC(c2nc(-c3ccc(F)cc3)no2)C1` [Compound 129], the “IC50 / EC50” value on WT human SLACK [2] (EC50 for compounds of mode Act) was >10 µM.

Take `Cc1nc2c(S(=O)(=O)N3CC(c4nc(-c5ccc(F)cc5)no4)C3)cccn2n1` [Compound 130]: the “IC50 / EC50” value at WT human SLACK [2] (EC50 for compounds of mode Act) is >10 µM. The same measure, in the same setting: the value for `O=S(=O)(c1cccn2cnnc12)N1CC(c2nc(-c3ccc(F)cc3)no2)C1` [Compound 132] was >10 µM. For the compound `Cc1nnc2c(S(=O)(=O)N3CC(c4nc(-c5ccc(F)cc5)no4)C3)cccn12` [Compound 133], the “IC50 / EC50” value against WT human SLACK [2] (setting [3]) was “Inactive”. Moreover, the Mode entry at WT human SLACK [2] is on record as “Inactive”.

For the origin of these results see publication PMC10842602 (Bioorganic & medicinal chemistry, 2023).
